# In ChEMBL document CHEMBL3046615, “Isolation of nematicidal compounds from Tagetes patula L. yellow flowers: structure-activity relationship studies against cyst nematode Heterodera zeae infective stage larvae” (2011):
# Active and inactive are the calls of the source. The calls are words filed in the database; no cut-off is given here.
# Experiments:
# Heterodera zeae [1] = assay: Nematicidal activity against Heterodera zeae infective stage larvae assessed as nematode mortality at 5% under light conditions measured 24 hr post dose by stereoscopic microscopy; format: functional
# How it was run: (§1)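 Freshly hatched H. zeae second-stage juveniles, 100 per Petri plate, three replicates. Samples in MeOH, DMSO or water were tested in glass cavity blocks; petroleum ether samples were dried onto the block and larvae transferred on agar pieces. Percentages are dilutions of 30 mg/mL stocks (extracts/fractions) or 1 mg/mL stocks (pure compounds). Incubated at 28 ± 2 °C in light or dark box; mortality averaged over three replicates.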
# Heterodera zeae [2] = assay: Nematicidal activity against Heterodera zeae infective stage larvae assessed as nematode mortality at 0.125% under dark conditions measured 48 hr post dose by stereoscopic microscopy; format: functional; how it was run: as §1
# Heterodera zeae [3] = assay: Nematicidal activity against Heterodera zeae infective stage larvae assessed as nematode mortality at 0.125% under dark conditions measured 5 to 60 min post dose by stereoscopic microscopy; format: functional, organism-based
# How it was run: (§2)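 H. zeae freshly hatched second-stage juveniles, 100 per plate, three replicates, at 28 ± 2 °C under light or in a dark box. Dilutions are % of a stock: 30 mg/mL for extracts/fractions, 1 mg/mL for pure compounds. Methanol-, DMSO- or water-soluble samples were tested in glass cavity blocks. Petroleum ether-soluble samples were air-dried in the block and covered with agar pieces bearing cultured larvae. Mortality was followed over 5–60 min; each value is the mean of three experiments.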
# Heterodera zeae [4] = assay: Nematicidal activity against Heterodera zeae infective stage larvae assessed as nematode mortality at 2% under dark conditions measured 5 to 60 min post dose by stereoscopic microscopy; format: functional, organism-based; how it was run: as §2
# Heterodera zeae [5] = assay: Nematicidal activity against Heterodera zeae infective stage larvae assessed as nematode mortality at 0.125% under dark conditions measured 24 hr post dose by stereoscopic microscopy; format: functional; how it was run: as §1
# Heterodera zeae [6] = assay: Nematicidal activity against Heterodera zeae infective stage larvae assessed as nematode mortality at 5% under dark conditions measured 5 to 60 min post dose by stereoscopic microscopy; format: functional, organism-based; how it was run: as §2
# Heterodera zeae [7] = assay: Nematicidal activity against Heterodera zeae infective stage larvae assessed as nematode mortality at 0.25% under light conditions measured 24 hr post dose by stereoscopic microscopy; format: functional; how it was run: as §1
# Heterodera zeae [8] = assay: Nematicidal activity against Heterodera zeae infective stage larvae assessed as nematode mortality at 1% under light conditions measured 5 to 60 min post dose by stereoscopic microscopy; format: functional, organism-based; how it was run: as §2
# Heterodera zeae [9] = assay: Nematicidal activity against Heterodera zeae infective stage larvae assessed as nematode mortality at 0.5% under dark conditions measured 5 to 60 min post dose by stereoscopic microscopy; format: functional, organism-based; how it was run: as §2
# Heterodera zeae [10] = assay: Nematicidal activity against Heterodera zeae infective stage larvae assessed as nematode mortality at 5% under light conditions measured 5 to 60 min post dose by stereoscopic microscopy; format: functional, organism-based; how it was run: as §2
# Heterodera zeae [11] = assay: Nematicidal activity against Heterodera zeae infective stage larvae assessed as nematode mortality at 0.25% under dark conditions measured 5 to 60 min post dose by stereoscopic microscopy; format: functional, organism-based; how it was run: as §2
# Heterodera zeae [12] = assay: Nematicidal activity against Heterodera zeae infective stage larvae assessed as nematode mortality at 1% under dark conditions measured 5 to 60 min post dose by stereoscopic microscopy; format: functional, organism-based; how it was run: as §2
# Heterodera zeae [13] = assay: Nematicidal activity against Heterodera zeae infective stage larvae assessed as nematode mortality at 0.25% under dark conditions measured 48 hr post dose by stereoscopic microscopy; format: functional; how it was run: as §1
# Heterodera zeae [14] = assay: Nematicidal activity against Heterodera zeae infective stage larvae assessed as nematode mortality at 0.5% under light conditions measured 24 hr post dose by stereoscopic microscopy; format: functional; how it was run: as §1
# Heterodera zeae [15] = assay: Nematicidal activity against Heterodera zeae infective stage larvae assessed as nematode mortality at 0.5% under dark conditions measured 24 hr post dose by stereoscopic microscopy; format: functional; how it was run: as §1
# Heterodera zeae [16] = assay: Nematicidal activity against Heterodera zeae infective stage larvae assessed as nematode mortality at 2% under light conditions measured 24 hr post dose by stereoscopic microscopy; format: functional; how it was run: as §1
# Heterodera zeae [17] = assay: Nematicidal activity against Heterodera zeae infective stage larvae assessed as nematode mortality at 0.5% under light conditions measured 5 to 60 min post dose by stereoscopic microscopy; format: functional, organism-based; how it was run: as §2
# Heterodera zeae [18] = assay: Nematicidal activity against Heterodera zeae infective stage larvae assessed as nematode mortality at 2% under dark conditions measured 24 hr post dose by stereoscopic microscopy; format: functional; how it was run: as §1
# Heterodera zeae [19] = assay: Nematicidal activity against Heterodera zeae infective stage larvae assessed as nematode mortality at 1% under dark conditions measured 24 hr post dose by stereoscopic microscopy; format: functional; how it was run: as §1
# Heterodera zeae [20] = assay: Nematicidal activity against Heterodera zeae infective stage larvae assessed as nematode mortality at 1% under light conditions measured 24 hr post dose by stereoscopic microscopy; format: functional; how it was run: as §1
# Heterodera zeae [21] = assay: Nematicidal activity against Heterodera zeae infective stage larvae assessed as nematode mortality at 5% under dark conditions measured 24 hr post dose by stereoscopic microscopy; format: functional; how it was run: as §1
# Heterodera zeae [22] = assay: Nematicidal activity against Heterodera zeae infective stage larvae assessed as nematode mortality at 0.25% under light conditions measured 48 hr post dose by stereoscopic microscopy; format: functional; how it was run: as §1
# Heterodera zeae [23] = assay: Nematicidal activity against Heterodera zeae infective stage larvae assessed as nematode mortality at 0.125% under light conditions measured 48 hr post dose by stereoscopic microscopy; format: functional; how it was run: as §1
# Heterodera zeae [24] = assay: Nematicidal activity against Heterodera zeae infective stage larvae assessed as nematode mortality at 0.25% under light conditions measured 5 to 60 min post dose by stereoscopic microscopy; format: functional, organism-based; how it was run: as §2
# Heterodera zeae [25] = assay: Nematicidal activity against Heterodera zeae infective stage larvae assessed as nematode mortality at 0.125% under light conditions measured 24 hr post dose by stereoscopic microscopy; format: functional; how it was run: as §1
# Heterodera zeae [26] = assay: Nematicidal activity against Heterodera zeae infective stage larvae assessed as nematode mortality at 0.25% under dark conditions measured 24 hr post dose by stereoscopic microscopy; format: functional; how it was run: as §1
# Heterodera zeae [27] = assay: Nematicidal activity against Heterodera zeae infective stage larvae assessed as nematode mortality at 2% under light conditions measured 5 to 60 min post dose by stereoscopic microscopy; format: functional, organism-based; how it was run: as §2
# Heterodera zeae [28] = assay: Nematicidal activity against Heterodera zeae infective stage larvae assessed as nematode mortality at 0.125% under light conditions measured 5 to 60 min post dose by stereoscopic microscopy; format: functional, organism-based; how it was run: as §2
# Heterodera zeae [29] = assay: Nematicidal activity against Heterodera zeae infective stage larvae assessed as nematode mortality at 0.125% under light conditions measured 72 hr post dose by stereoscopic microscopy; format: functional; how it was run: as §1
# Heterodera zeae [30] = assay: Nematicidal activity against Heterodera zeae infective stage larvae assessed as nematode mortality at 0.5% under dark conditions measured 72 hr post dose by stereoscopic microscopy; format: functional; how it was run: as §1
# Heterodera zeae [31] = assay: Nematicidal activity against Heterodera zeae infective stage larvae assessed as nematode mortality at 1% under dark conditions measured 48 hr post dose by stereoscopic microscopy; format: functional; how it was run: as §1
# Heterodera zeae [32] = assay: Nematicidal activity against Heterodera zeae infective stage larvae assessed as nematode mortality at 0.125% under dark conditions measured 72 hr post dose by stereoscopic microscopy; format: functional; how it was run: as §1
# Heterodera zeae [33] = assay: Nematicidal activity against Heterodera zeae infective stage larvae assessed as nematode mortality at 0.25% under dark conditions measured 72 hr post dose by stereoscopic microscopy; format: functional; how it was run: as §1
# Heterodera zeae [34] = assay: Nematicidal activity against Heterodera zeae infective stage larvae assessed as nematode mortality at 0.5% under light conditions measured 48 hr post dose by stereoscopic microscopy; format: functional; how it was run: as §1
# Heterodera zeae [35] = assay: Nematicidal activity against Heterodera zeae infective stage larvae assessed as nematode mortality at 0.5% under light conditions measured 72 hr post dose by stereoscopic microscopy; format: functional; how it was run: as §1
# Heterodera zeae [36] = assay: Nematicidal activity against Heterodera zeae infective stage larvae assessed as nematode mortality at 1% under light conditions measured 72 hr post dose by stereoscopic microscopy; format: functional; how it was run: as §1
# Heterodera zeae [37] = assay: Nematicidal activity against Heterodera zeae infective stage larvae assessed as nematode mortality at 0.25% under light conditions measured 72 hr post dose by stereoscopic microscopy; format: functional; how it was run: as §1
# Heterodera zeae [38] = assay: Nematicidal activity against Heterodera zeae infective stage larvae assessed as nematode mortality at 0.5% under dark conditions measured 48 hr post dose by stereoscopic microscopy; format: functional; how it was run: as §1
# Heterodera zeae [39] = assay: Nematicidal activity against Heterodera zeae infective stage larvae assessed as nematode mortality at 1% under dark conditions measured 72 hr post dose by stereoscopic microscopy; format: functional; how it was run: as §1
# Heterodera zeae [40] = assay: Nematicidal activity against Heterodera zeae infective stage larvae assessed as nematode mortality at 1% under light conditions measured 48 hr post dose by stereoscopic microscopy; format: functional; how it was run: as §1
Structure (SMILES),mortality (Heterodera zeae [2]),Activity (Heterodera zeae [3]),Activity (Heterodera zeae [4]),mortality (Heterodera zeae [5]),Activity (Heterodera zeae [6]),mortality (Heterodera zeae [7]),Activity (Heterodera zeae [8]),Activity (Heterodera zeae [9]),Activity (Heterodera zeae [10]),Activity (Heterodera zeae [11]),Activity (Heterodera zeae [12]),mortality (Heterodera zeae [13]),mortality (Heterodera zeae [14]),mortality (Heterodera zeae [15]),Activity (Heterodera zeae [17]),mortality (Heterodera zeae [19]),mortality (Heterodera zeae [20]),mortality (Heterodera zeae [22]),mortality (Heterodera zeae [23]),Activity (Heterodera zeae [24]),further results
CNC(=O)Oc1cccc2c1OC(C)(C)C2 [CARBOFURAN],100%,inactive,inactive,60%,inactive,80%,inactive,inactive,inactive,inactive,inactive,100%,100%,100%,inactive,100%,100%,100%,100%,inactive,mortality (Heterodera zeae [1]): 100%; mortality (Heterodera zeae [16]): 100%; mortality (Heterodera zeae [18]): 100%; mortality (Heterodera zeae [21]): 100%; mortality (Heterodera zeae [25]): 40%; mortality (Heterodera zeae [26]): 80%; Activity (Heterodera zeae [27]): inactive; Activity (Heterodera zeae [28]): inactive
O=C(O)c1ccccc1 [BENZOIC ACID],0%,inactive,inactive,0%,inactive,0%,inactive,inactive,inactive,inactive,inactive,10%,0%,0%,inactive,0%,0%,0%,0%,inactive,mortality (Heterodera zeae [29]): 0%; mortality (Heterodera zeae [30]): 80%; mortality (Heterodera zeae [31]): 70%; mortality (Heterodera zeae [32]): 0%; mortality (Heterodera zeae [33]): 50%; mortality (Heterodera zeae [34]): 10%; mortality (Heterodera zeae [35]): 40%; mortality (Heterodera zeae [36]): 70%; mortality (Heterodera zeae [37]): 0%; mortality (Heterodera zeae [38]): 50%; mortality (Heterodera zeae [39]): 80%; mortality (Heterodera zeae [40]): 50%; mortality (Heterodera zeae [25]): 0%; mortality (Heterodera zeae [26]): 0%; Activity (Heterodera zeae [27]): inactive; Activity (Heterodera zeae [28]): inactive
